High-throughput results as filed in PubChem.
Only a selection was taken, and hits are over-represented in it overall.
Insulin prom act: activators of insulin promoter-driven GFP, primary screen, imaging, TRM-6 cells, eGFP reporter, cell count; plate-scaled: unstimulated 0, stimulated control 100; activation, % at 2 µM; AID 1296, 2008; 0.81% of 130,000 active;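 active = activation at 2 µM above a set limit, confirmed on inspection of the cell images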;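 also: share of cells whose green reporter signal exceeds an intensity cutoff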
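Material: Human fetal islet-derived TRM-6 cells with tamoxifen-inducible insulin promoter–eGFP reporter | Medium: Low-glucose (5.5 mM) medium with tamoxifen | Probe or stimulus: Tamoxifen inducer, 0.75 µM, in seeding medium | Schedule: Tamoxifen pre-incubation 15 h overnight, then compound exposure 48 h at 37 °C | Detection: High-content imaging of fixed cells with Hoechst nuclear stain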
Active calls of the source: *; + = active, no number.

SMILES	Insulin prom act
O=C(NCc1ccccn1)c1ccc(Cl)cc1Cl	272
Cc1ccc(C(=O)Nc2nc(=O)n(C(=O)c3ccccc3Cl)s2)cc1	84*
CCc1sc(C(=O)Nc2ccc(F)cc2C)cc1C	-3
O=C(NCc1cccnc1)c1cccn1-c1ncc(C(F)(F)F)cc1Cl	-7
COc1ccccc1NC(=O)c1sc2ncn(Cc3cccc4ccccc34)c(=O)c2c1C	0
COc1cccc(/C=C2\C(=O)C(=O)c3ccccc32)c1	178*
CCOC(=O)C1=C(C)N(C)C(=S)NC1c1cc(OC)ccc1OC (stereo unspecified)	8
COc1ccc(OC)c(NC(=O)CC2C(=O)NCCN2C(=O)Nc2cccc(Cl)c2)c1 (stereo unspecified)	7
COCCCNC(=O)CN1C(=O)c2ccccc2C1=O	0
CCCN1C(=O)c2ccc(C(=O)Nc3nccs3)cc2C1=O	475*
CCN(CC(=O)Nc1ccccc1OC)CC(=O)Nc1c(Cl)ccc(C)c1Cl	0
CCN(CC)c1ccc(-c2nnc(SCC(=O)Nc3ccccc3C#N)n2-c2ccccc2)cc1	0
Cc1ccc(Sc2c(C)nn(C(=O)c3cccc(S(=O)(=O)N4CCOCC4)c3)c2C)cc1	-3
CN(C)c1ccc(/C=N/N2C(=N)N(c3ccccc3)C(=S)C2=Nc2ccccc2)cc1	252
O=C(O)c1cn(Cc2ccccc2Cl)c2ccc(S(=O)(=O)N3CCOCC3)cc2c1=O	0
FC(F)(F)c1ccc2c(c1)[nH]c(=S)n2C1CC1	0
CCCC(=O)Nc1ccc(Br)c(Cl)c1	443*
COc1ccc(CCNC(=O)c2c(C)noc2C)cc1	0
COc1ccc(-c2cc(-c3n[nH]c(=S)n3-c3ccccc3Cl)[nH]n2)cc1	0
C=CCn1c(CNC(=O)c2ccco2)nnc1SCC(=O)N1c2ccccc2Sc2ccccc21	103*
O=C(Nc1cc(C(F)(F)F)ccc1N1CCOCC1)c1cncc(Br)c1	-4
COc1ccccc1/C=C1\CCCC2=C1Nc1nnnn1C2c1ccccc1OC (stereo unspecified)	-80
Nn1c(SCc2nc3ccccn3c2Br)nnc1-c1cccnc1	-3
CC(C)CC(=O)n1sc(NC(=O)c2ccccc2)nc1=O	7
Cc1ccccc1CN1CCN(CC2CC3C=CC2C3)CC1 (stereo unspecified)	4
SMILES	Insulin prom act
COc1cc2nc(C3CCC3)n(NC(=O)c3ccco3)c(=O)c2cc1OC	142
O=C(Nc1cc(C(F)(F)F)ccc1-n1cncn1)c1ccc(-c2ccccc2)cc1	78*
COc1ccc(CN2CC(C(=O)NCCC3=CCCCC3)CC2=O)cc1 (stereo unspecified)	3
CCn1c(SCC(=O)N(C(C)C)C(C)C)nnc1-c1cc2ccccc2cc1O	-6
CC1(C)Cc2ccccc2/C(=C/C(=O)N2CCCCCC2)N1	557*
C=CCn1c(=NC(=O)CN2C(=O)CCC2=O)sc2cc(S(N)(=O)=O)ccc21	0
COc1ccccc1N1C(=O)C(Cl)=C(Nc2ccccc2O)C1=O	379*
COc1ccccc1N1CCN(S(=O)(=O)c2ccc3c4c(cccc24)C(=O)N3C)CC1	7
CCc1c(C)c(C#N)c2nc3ccccc3n2c1Cl	153
Cc1ccc(-c2ccc(C(=O)O)c(C)n2)cc1	386*
CC1=C/C(=N\Nc2ccccc2[N+](=O)[O-])CC(C)(C)C1	0
CCn1c(COc2ccc(=O)n(-c3ccccc3)n2)nnc1SC	118
CN(C)S(=O)(=O)c1ccc(C(=O)Nc2ccc(CN3CCCC3)cc2)cc1	6
CN(C(=O)COC(=O)c1ccc(S(=O)(=O)N2CCOCC2)cc1)C1CCCCC1	0
CN1CCN(CC(=O)N(C)c2nc(-c3ccccc3)cs2)CC1	-7
Cc1ccccc1NC(=O)c1cccc(C(F)(F)F)c1	-9
COC(=O)C(C)Sc1nc2c(c(-c3ccc(OC)cc3)c1C#N)-c1ccccc1C2=O (stereo unspecified)	-82
Cc1nc(N(C)C)ncc1C(=O)O	2
CC(NS(=O)(=O)c1ccccc1)C(c1cccs1)N1CCOCC1 (stereo unspecified)	-2
Cc1ccc(/C=C/C(=O)NCc2ccccn2)o1	-66
Cc1ccccc1CC1(CO)CCCN(C(=O)c2ccc3ncccc3c2)C1 (stereo unspecified)	228*
COc1cc(C(=O)NC2CCN(Cc3nnnn3Cc3ccc(F)cc3)CC2)cc(OC)c1OC	515*
COc1ccccc1N1CCN(c2ccc(Cl)nn2)CC1	-7
COc1ccc(CCNC(=O)C2CCCN2S(=O)(=O)c2ccc(F)cc2)cc1OC (stereo unspecified)	0
CS(=O)(=O)N(CC(=O)Nc1ccccc1C(=O)N1CCOCC1)c1ccccc1	252
SMILES	Insulin prom act
CCOC(=O)N1CCN(C(=O)COc2ccc(S(=O)(=O)NC3CCCCC3)cc2C)CC1	123
Cc1ccc(/C([O-])=C(/C(=S)NCc2ccccc2)[n+]2cccc(CO)c2)cc1[N+](=O)[O-]	+
COc1cccc(N=C(N)N)c1	7
Cc1[nH]c(=O)[nH]c(=O)c1S(=O)(=O)N1CCC(C(=O)N2CCN(Cc3ccccc3)CC2)CC1	6
COc1ccc(C(=O)NC(=O)COC(=O)C2COc3ccccc3O2)cc1 (stereo unspecified)	3
CC1=C(C(=O)OC(C)C)C(c2cn(-c3ccccc3)nc2-c2cccs2)NC(=O)N1 (stereo unspecified)	-7
O=C(Nc1cccc2ccccc12)c1cn(-c2ccccc2)nc1-c1cccs1	8
CCOC(=O)c1oc2cccc(OC(C)=O)c2c1C	286
Cc1onc(-c2c(F)cccc2Cl)c1C(=O)OCn1nnc2ccccc2c1=O	-52
N#C/C(=C(/O)C(Cl)c1ccccc1)c1nc2ccccc2s1 (stereo unspecified)	-3
COc1cc(CNCc2cccs2)ccc1OCC(N)=O	2
Cc1onc(-c2ccccc2)c1C(=O)N1CCCN(C(=O)c2c(-c3ccccc3)noc2C)CC1	-3
C=CCSc1nnc(NC(=O)CSc2ccccn2)s1	425*
CCOC(=O)CNC(=O)C(Cc1ccccc1)NS(=O)(=O)c1cccs1 (stereo unspecified)	106
CCOC(=O)C(C)On1c(SC(C)C(=O)OCC)nc2ccccc2c1=O (stereo unspecified)	76*
COc1ccc(NC(=O)/C=C/c2ccc(F)cc2)cn1	7
CCCNC(=O)CN1C(=O)NC(CCc2ccccc2)C1=O (stereo unspecified)	-73
O=C(Nc1cccc(S(=O)(=O)N2CCCCC2)c1)C1CC(=O)N(Cc2ccco2)C1 (stereo unspecified)	0
O=C(COC(=O)c1cc([N+](=O)[O-])ccc1NCc1ccccc1)NC1CCCc2ccccc21 (stereo unspecified)	-3
CCOC(=O)c1c(NC(=O)CSc2nnnn2-c2ccc(OC)cc2)sc(C)c1C	-7
COC(=O)c1sccc1-c1ccc(C(=O)Nc2cccc(Cl)c2)o1	80*
COC(=O)[C@@H]1CC[C@H](C)[C@@H](c2ccc(C)cc2)N1C(=O)c1ccc(/C=N/O[C@@H](C)CN2CCCCc3nc(C)c(C)cc32)cc1	0
COc1cc(NC(=O)Cn2nnc(-c3ccccc3N)n2)cc(OC)c1	-3
Cc1c(C(=O)Nc2cc(S(=O)(=O)N3CCOCC3)ccc2N2CCOCC2)oc2ccccc12	6
CCC(=O)Nc1ccc(Cl)c(NC(=O)c2ccc(Br)o2)c1	334
CCOC(=O)Cn1c(C)nc2c(C(=O)OCC)sc(C)c2c1=O	76*
Fc1cccc(Cc2noc(CN3CCCN(C4Cc5ccccc5C4)CC3)n2)c1	7
Cc1ccc(-n2c3c(c(=O)[nH]c2=S)C(C(F)(F)F)(C(F)(F)F)NC(=O)N3)cc1	3
Cc1nc(OCc2c(C)noc2C)c2ccccc2n1	8
Cc1ccc(S(=O)(=O)N(C)C)cc1NC(=O)c1cncc(Br)c1	-3
